Activity calls are given as the source filed them. The rule behind the calls is not given here.
Columns and labels:
Cytochrome P450 2A6 = biological target: T1, Cytochrome P450 2A6 (Homo sapiens, UniProt P11509); test: Inhibition of human CYP2A6 expressed in Sacchrosomes by fluorescence based assay; type: ADME
T1 sequence (P11509 whole entry): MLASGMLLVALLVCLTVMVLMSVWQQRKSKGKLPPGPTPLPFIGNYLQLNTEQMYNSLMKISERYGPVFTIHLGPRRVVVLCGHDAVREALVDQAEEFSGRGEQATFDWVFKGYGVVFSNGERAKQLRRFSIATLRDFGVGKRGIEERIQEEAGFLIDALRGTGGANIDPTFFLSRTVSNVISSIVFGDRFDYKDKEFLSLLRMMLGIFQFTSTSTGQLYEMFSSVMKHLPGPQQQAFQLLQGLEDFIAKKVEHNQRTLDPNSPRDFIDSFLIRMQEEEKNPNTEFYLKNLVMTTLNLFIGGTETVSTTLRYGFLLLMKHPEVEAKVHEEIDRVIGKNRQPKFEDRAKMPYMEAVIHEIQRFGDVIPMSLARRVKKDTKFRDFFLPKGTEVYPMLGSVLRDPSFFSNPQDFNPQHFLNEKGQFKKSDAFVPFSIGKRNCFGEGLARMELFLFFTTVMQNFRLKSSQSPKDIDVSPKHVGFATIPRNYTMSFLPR

Cytochrome P450 1A1 = biological target: T2, Cytochrome P450 1A1 (Homo sapiens, UniProt P04798); test: Inhibition of human CYP1A1 expressed in HEK293 cells assessed as reduction in CYP1A1 mediated […] induced-toxicity by measuring EC50 at 3 times of IC50 concentration by MTT assay relative to control; type: cell-based; set-up: scale not given: the % may be the effect or the level left
T2 sequence (P04798 whole entry): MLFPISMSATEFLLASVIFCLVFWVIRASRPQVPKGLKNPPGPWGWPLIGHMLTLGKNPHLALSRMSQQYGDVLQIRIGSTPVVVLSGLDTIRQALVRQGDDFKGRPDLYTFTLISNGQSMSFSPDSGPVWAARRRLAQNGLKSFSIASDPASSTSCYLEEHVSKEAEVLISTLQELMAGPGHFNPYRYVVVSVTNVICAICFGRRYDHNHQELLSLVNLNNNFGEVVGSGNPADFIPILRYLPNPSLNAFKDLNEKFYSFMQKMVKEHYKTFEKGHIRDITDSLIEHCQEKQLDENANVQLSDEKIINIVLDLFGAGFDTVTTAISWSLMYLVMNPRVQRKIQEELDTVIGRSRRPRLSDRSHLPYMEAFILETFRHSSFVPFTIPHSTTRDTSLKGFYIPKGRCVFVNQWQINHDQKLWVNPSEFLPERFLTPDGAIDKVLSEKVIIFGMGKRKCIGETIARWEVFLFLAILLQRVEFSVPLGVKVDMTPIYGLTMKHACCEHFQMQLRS
In short: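 Adherent HEK293 cells transfected with pcDNA3.1/hCYP1A1 were exposed to B[a]P over 0.05–100 µM, with inhibitor at 3x its IC50 from the suspension HEK293-CYP1A1 assay. The EC50 of B[a]P for cell growth inhibition was derived. Cells transfected with empty plasmid were used for comparison. Values are mean and SD of three independent experiments.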

Cytochrome P450 2C8 = biological target: T3, Cytochrome P450 2C8 (Homo sapiens, UniProt P10632); test: Inhibition of human CYP2C8 expressed in Sacchrosomes by fluorescence based assay; type: ADME
T3 sequence (P10632 whole entry): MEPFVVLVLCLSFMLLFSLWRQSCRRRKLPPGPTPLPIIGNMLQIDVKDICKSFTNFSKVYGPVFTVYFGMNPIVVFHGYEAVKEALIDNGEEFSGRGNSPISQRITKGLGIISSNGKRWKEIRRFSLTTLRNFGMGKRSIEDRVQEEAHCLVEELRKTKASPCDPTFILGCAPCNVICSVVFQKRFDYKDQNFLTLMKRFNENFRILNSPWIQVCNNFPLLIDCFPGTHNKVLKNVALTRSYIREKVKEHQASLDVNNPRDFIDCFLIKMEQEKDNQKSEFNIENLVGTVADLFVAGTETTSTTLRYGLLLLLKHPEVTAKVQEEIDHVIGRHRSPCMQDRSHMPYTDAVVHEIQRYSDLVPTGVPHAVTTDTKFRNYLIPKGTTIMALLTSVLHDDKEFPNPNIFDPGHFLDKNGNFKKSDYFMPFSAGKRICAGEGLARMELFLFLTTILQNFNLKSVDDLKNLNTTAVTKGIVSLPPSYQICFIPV

Cytochrome P450 2C19 = Cytochrome P450 2C19 (Homo sapiens, UniProt P33261); test: Inhibition of human CYP2C19 expressed in Sacchrosomes using 3-cyano-7-ethoxycoumarin as substrate by fluorescence based assay; type: ADME
MCF7 [1] = test: Induction of cell cycle arrest in human MCF7 over expressing CYP1A cells assessed as accumulation at G0/G1 phase incubated for 24 hrs by PI staining based flow cytometric analysis (Rvb =54.3 %); type: functional
Cytochrome P450 2C18 = biological target: T4, Cytochrome P450 2C18 (Homo sapiens, UniProt P33260); test: Inhibition of human CYP2C18 expressed in Sacchrosomes by fluorescence based assay; type: ADME
T4 sequence (P33260 whole entry): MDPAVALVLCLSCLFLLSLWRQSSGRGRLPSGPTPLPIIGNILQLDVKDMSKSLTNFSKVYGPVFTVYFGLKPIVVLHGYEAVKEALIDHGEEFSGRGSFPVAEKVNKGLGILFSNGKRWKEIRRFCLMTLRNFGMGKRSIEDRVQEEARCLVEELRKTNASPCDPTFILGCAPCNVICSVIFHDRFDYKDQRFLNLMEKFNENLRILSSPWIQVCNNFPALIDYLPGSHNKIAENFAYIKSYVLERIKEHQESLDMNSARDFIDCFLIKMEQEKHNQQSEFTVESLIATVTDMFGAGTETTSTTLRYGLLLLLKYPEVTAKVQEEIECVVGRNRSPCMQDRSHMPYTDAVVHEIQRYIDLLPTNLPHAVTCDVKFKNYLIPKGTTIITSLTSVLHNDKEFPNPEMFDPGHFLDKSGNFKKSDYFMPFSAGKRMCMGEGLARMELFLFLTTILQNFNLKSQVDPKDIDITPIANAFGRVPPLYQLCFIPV

MCF7 [2] = test: Induction of cellular senescence in human MCF7 cells over expressing CYP1A assessed as increase in beta-gal-positive cells at 2 times of EC50 concentration incubated for 96 hrs by microscopic assay relative to control; type: functional
In short: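 MCF7-1A1 cells were seeded at 25,000 per well and stabilised for 24 h, then treated for 96 h. Cells were fixed for 10 min at room temperature and stained for β-galactosidase at 37 °C without CO2 for 48 h. The percentage of blue-stained cells was counted by phase-contrast microscopy against untreated cultures.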

Homo sapiens = organism: Homo sapiens; test: Selectivity ratio IC50 for inhibition of human CYP1B1 expressed in HEK293 cells toIC50 for Inhibition of CYP1A1 expressed in HEK293 cells; type: cell-based
MCF7 [3] = test: Induction of cell cycle arrest in human MCF7 over expressing CYP1A cells assessed as accumulation at S phase incubated for 24 hrs by PI staining based flow cytometric analysis (reference value: 20.1%); type: functional
MCF7 [4] = test: Cell cycle arrest in human MCF-7 cells over expressing CYP1A1 assessed as down regulation of CyclinD1 after 24 hrs by western blotting assay; type: functional, cell-based
In short: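 Cyclin D1 was detected by Western blot, with β-tubulin as loading control. Untreated cells served as control.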

Cytochrome P450 2C19, sequence (P33261 whole entry): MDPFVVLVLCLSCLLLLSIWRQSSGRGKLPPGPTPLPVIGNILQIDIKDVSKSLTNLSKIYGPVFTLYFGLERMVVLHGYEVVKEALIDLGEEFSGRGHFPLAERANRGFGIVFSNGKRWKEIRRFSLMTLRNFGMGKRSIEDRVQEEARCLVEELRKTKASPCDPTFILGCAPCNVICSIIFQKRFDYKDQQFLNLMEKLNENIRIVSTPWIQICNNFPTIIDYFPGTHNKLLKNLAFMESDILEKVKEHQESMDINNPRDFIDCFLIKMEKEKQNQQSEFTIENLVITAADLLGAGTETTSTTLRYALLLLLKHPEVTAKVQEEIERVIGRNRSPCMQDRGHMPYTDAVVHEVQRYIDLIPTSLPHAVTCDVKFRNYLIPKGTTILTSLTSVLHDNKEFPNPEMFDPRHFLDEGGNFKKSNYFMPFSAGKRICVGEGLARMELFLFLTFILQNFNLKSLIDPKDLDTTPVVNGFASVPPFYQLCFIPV

SMILES	IC50 (Cytochrome P450 2A6)	Activity (Cytochrome P450 1A1)	IC50 (Cytochrome P450 2C8)	IC50 (Cytochrome P450 2C19)	Activity (MCF7 [1])	IC50 (Cytochrome P450 2C18)	Activity (MCF7 [2])	Ratio IC50 (Homo sapiens)	Activity (MCF7 [3])	Activity (MCF7 [4])
O=c1cc(-c2ccccc2)oc2c1ccc1occc12 [LANCEOLATIN B]	> 20 µM	100%	> 20 µM	> 20 µM	81%	> 20 µM	60%	19.5	7.1%	Active
COc1c(-c2ccc3c(c2)OCO3)oc2c(ccc3occc32)c1=O [PONGAPIN]	> 20 µM	100%	> 20 µM	> 20 µM	83.8%	> 20 µM	60%	53	6.7%	Active

From ChEMBL document CHEMBL4673221, “Furanoflavones pongapin and lanceolatin B blocks the cell cycle and induce senescence in CYP1A1-overexpressing breast cancer cells” (Bioorg Med Chem, 2018)
